From ChEMBL document CHEMBL1136767, “Novel nonimidazole histamine H3 receptor antagonists: 1-(4-(phenoxymethyl)benzyl)piperidines and related compounds” (J Med Chem, 2003) come the findings set out here.

What is called ED50 is the midpoint of the dose-response relation. A higher ED50 goes with weaker potency. By Ki is commonly meant the dissociation constant of the complex between target and ligand, obtained from inhibition or displacement. By IC50 is commonly meant the point on the concentration scale where inhibition reaches its midpoint. A higher IC50 goes with weaker potency in that assay.

Assay [1] concerns the target Histamine H3 receptor (Mus musculus) (UniProt P58406). In words: In vivo effects in mice against H3 receptor on N6-methylhistamine levels in brain (following oral dosing of compound). In kind it is functional, organism-based. The essentials: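 Swiss mice fasted 24 h, dosed orally; decapitated 90 min later and cerebral cortex homogenized in ice-cold 0.4 M perchloric acid. Nτ-methylhistamine measured by radioimmunoassay.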

In assay [2] the target is Histamine H3 receptor (Cavia porcellus, UniProt Q9JI35). Put plainly: Potency at histamine H3 receptor subtype, was tested on guinea pig right ileum. The assay is classed as tissue-based. Conditions: read-out: pA2 (converted).
The target in assay [3] is T1, Histamine H3 receptor (Homo sapiens, UniProt Q9Y5N1). In words: Displacement of [125I]iodoproxyfan from human histamine H3 receptor expressing CHO cells. In kind it is cell-based. For orientation: Displacement assays read how much labelled ligand stays bound in the presence of the test substance.
Assay [4] has as its target T1, Histamine H3 receptor. Put plainly: biochemical.
The next assay addresses Histamine H1 receptor (Cavia porcellus, UniProt P31389). Put plainly: Potency at histamine H1 receptor subtype, was tested on guinea pig right ileum. The assay is classed as tissue-based. The conditions noted are these: read-out: pA2 (converted).
For the next assay, the target named is Histamine H2 receptor (Cavia porcellus, UniProt P47747). Put plainly: Potency at histamine H2 receptor subtype, was tested on guinea pig right atrium. In kind it is tissue-based, Cardiac atrium. Conditions: read-out: pA2 (converted).
Assay [5] has as its target Histamine N-methyltransferase (Rattus norvegicus, UniProt Q01984). In words: Compound was tested against histamine N-methyl-transferase in rat brain [EC 2.1.1.8](relative weak affinity on rat enzyme). The assay is classed as tissue-based.

Each structure is given as a SMILES string. A value given as a limit tells only on which side of the number the result lay.

T1 sequence (Q9Y5N1 whole entry): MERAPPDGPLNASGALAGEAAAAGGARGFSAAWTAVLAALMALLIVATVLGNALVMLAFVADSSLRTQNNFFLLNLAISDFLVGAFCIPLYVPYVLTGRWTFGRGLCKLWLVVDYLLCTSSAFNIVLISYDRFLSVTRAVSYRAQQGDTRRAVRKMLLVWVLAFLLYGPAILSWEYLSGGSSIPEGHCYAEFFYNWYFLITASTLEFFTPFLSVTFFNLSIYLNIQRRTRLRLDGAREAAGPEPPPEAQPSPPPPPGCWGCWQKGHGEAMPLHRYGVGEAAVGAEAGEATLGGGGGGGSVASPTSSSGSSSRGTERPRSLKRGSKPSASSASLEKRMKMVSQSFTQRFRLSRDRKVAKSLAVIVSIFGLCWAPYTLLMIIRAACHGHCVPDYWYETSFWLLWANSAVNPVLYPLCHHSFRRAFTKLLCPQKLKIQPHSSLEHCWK
Chain of Histamine H1 receptor (P31389 whole entry): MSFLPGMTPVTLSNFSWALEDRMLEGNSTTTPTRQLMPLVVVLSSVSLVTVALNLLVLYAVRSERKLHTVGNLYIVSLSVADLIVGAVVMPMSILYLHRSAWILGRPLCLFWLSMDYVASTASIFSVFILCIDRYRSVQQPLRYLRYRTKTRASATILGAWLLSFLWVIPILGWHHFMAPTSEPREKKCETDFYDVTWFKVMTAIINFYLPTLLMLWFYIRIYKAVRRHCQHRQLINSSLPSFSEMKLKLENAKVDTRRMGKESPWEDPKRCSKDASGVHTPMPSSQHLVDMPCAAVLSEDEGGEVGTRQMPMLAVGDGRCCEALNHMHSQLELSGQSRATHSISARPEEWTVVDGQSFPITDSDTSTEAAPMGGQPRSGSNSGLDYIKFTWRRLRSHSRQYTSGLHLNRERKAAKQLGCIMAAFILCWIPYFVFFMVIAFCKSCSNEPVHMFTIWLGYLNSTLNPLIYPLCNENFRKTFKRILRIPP
Chain of Histamine H3 receptor (Mus musculus) (P58406 whole entry): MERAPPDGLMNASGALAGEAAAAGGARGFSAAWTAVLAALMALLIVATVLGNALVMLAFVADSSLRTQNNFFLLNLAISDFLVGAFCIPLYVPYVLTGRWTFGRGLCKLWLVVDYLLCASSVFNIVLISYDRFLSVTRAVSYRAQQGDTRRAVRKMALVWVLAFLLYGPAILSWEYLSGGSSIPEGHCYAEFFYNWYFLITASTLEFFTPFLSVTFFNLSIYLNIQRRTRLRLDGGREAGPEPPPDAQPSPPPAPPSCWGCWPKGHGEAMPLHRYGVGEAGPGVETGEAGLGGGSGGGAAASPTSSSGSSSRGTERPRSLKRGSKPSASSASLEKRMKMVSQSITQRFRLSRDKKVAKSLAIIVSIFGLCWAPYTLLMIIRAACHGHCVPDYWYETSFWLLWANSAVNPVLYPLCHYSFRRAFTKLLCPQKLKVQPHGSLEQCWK
Chain of Histamine H2 receptor (P47747 whole entry): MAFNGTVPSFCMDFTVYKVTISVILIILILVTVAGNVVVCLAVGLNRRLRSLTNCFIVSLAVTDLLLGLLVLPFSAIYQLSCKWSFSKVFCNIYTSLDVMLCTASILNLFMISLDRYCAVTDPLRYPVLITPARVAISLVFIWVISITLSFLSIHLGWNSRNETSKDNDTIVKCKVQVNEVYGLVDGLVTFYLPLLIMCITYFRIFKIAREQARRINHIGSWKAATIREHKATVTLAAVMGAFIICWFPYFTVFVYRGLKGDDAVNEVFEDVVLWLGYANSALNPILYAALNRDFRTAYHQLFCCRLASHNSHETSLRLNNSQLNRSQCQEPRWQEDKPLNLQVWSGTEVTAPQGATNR
Chain of Histamine H3 receptor (Cavia porcellus, UniProt Q9JI35) (Q9JI35 whole entry): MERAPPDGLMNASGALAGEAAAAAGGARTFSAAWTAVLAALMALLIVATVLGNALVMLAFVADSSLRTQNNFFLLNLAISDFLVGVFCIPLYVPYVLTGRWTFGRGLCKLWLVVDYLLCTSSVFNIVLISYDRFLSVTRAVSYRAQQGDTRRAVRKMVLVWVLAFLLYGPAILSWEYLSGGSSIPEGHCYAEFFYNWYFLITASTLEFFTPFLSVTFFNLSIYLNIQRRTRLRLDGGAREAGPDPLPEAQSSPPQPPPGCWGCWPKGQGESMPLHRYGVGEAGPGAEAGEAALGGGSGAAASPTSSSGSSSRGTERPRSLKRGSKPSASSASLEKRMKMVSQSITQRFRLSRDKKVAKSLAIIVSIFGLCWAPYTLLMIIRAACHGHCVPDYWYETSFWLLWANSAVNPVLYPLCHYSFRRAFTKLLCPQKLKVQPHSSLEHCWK
Chain of Histamine N-methyltransferase (Q01984 whole entry): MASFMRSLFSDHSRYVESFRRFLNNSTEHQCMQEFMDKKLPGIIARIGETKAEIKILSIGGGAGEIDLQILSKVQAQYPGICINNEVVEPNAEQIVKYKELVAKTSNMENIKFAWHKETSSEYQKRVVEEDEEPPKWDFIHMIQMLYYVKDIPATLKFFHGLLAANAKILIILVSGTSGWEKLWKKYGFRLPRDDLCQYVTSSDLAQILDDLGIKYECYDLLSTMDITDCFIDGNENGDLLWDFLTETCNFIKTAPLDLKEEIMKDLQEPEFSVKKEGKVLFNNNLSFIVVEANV

In the case of `CC(=O)c1ccc(OCc2ccc(CN3CCCCCC3)cc2)cc1`, it took a dose of 4.3 mg/kg to reach the 50% effect level in assay [1] (ED50). The Kb at Histamine H3 receptor [2] is 30.9 nM. The Ki at Histamine H3 receptor [3] is 37 nM.

In assay [1], `O=[N+]([O-])c1ccc(OCCCCCN2CCCC2)cc1` yielded a median effective dose (ED50) of 1.1 mg/kg. Also, the Ki on Histamine H3 receptor [4] was 39 nM.

Take `C/C(=N\O)c1ccc(OCc2ccc(CN3CCCCC3)cc2)cc1`: the ED50 in assay [1] stood at 5 mg/kg. The Kb on Histamine H3 receptor [2] was 85.1 nM; at Histamine H1 receptor, 7940 nM; on Histamine H2 receptor, 14100 nM. At Histamine H3 receptor [3], this compound registered a Ki of 55 nM.

Compound `c1cc(CN2CCCCC2)ccc1COc1ccc(C2CCCC2)cc1` returned an ED50 in assay [1] of 3.1 mg/kg. Also, the Ki at Histamine H3 receptor [3] was 201 nM.

Take `Clc1ccc(OCc2ccc(CN3CCCCC3)cc2)cc1Cl`: in assay [1], the ED50 is above 10 mg/kg. Also, the affinity on Histamine H3 receptor [3] corresponds to a Ki of 167 nM.

The compound `c1cn(-c2ccc(OCc3ccc(CN4CCCCC4)cc3)cc2)cn1` had a median effective dose (ED50) in assay [1] of 4 mg/kg. The Kb at Histamine H3 receptor [2] is 15.8 nM. Also, on Histamine H3 receptor [3], the Ki worked out at 27 nM.

As to `c1ccc(Cc2ccc(OCc3ccc(CN4CCCCC4)cc3)cc2)cc1`, in assay [1], the ED50 was above 10 mg/kg. This compound also registered an inhibition constant Ki on Histamine H3 receptor [3] of 238 nM.

The compound `C(=C\c1ccc(OCc2ccc(CN3CCCCC3)cc2)cc1)/c1ccccc1` registered an ED50 in assay [1] above 10 mg/kg. On Histamine H3 receptor [3], this compound yielded a Ki of 761 nM.

In assay [1], `CCCCCc1ccc(OCc2ccc(CN3CCCCC3)cc2)cc1` displayed an ED50 of 3 mg/kg.

In assay [1], `CCCc1ccc(OCc2ccc(CN3CCCCC3)cc2)cc1` returned an ED50 of 4.3 mg/kg. At Histamine H3 receptor [3], this compound had an inhibitory constant (Ki) of 257 nM.

`O=C(c1ccc(OCc2ccc(CN3CCCCC3)cc2)cc1)C1CCCC1` yielded an ED50 in assay [1] of 2.8 mg/kg. Besides, on Histamine H3 receptor [2], the Kb is 30.9 nM. This compound displayed a Ki on Histamine H3 receptor [3] of 157 nM.

Regarding `CCCCc1ccc(OCc2ccc(CN3CCCCC3)cc2)cc1`, the ED50 in assay [1] came out at 2.8 mg/kg. Also, at Histamine H3 receptor [3], the Ki turned out to be 169 nM.

In turn, `c1ccc(Oc2ccc(OCc3ccc(CN4CCCCC4)cc3)cc2)cc1` had an ED50 in assay [1] above 10 mg/kg. At Histamine H3 receptor [3], this compound gave a Ki of 530 nM.

`CCc1ccc(OCc2ccc(CN3CCCCC3)cc2)cc1`: it took a dose of 2.2 mg/kg to reach the 50% effect level in assay [1] (ED50). At Histamine H3 receptor [3], this compound registered a Ki of 163 nM.

`CO/N=C(\C)c1ccc(OCc2ccc(CN3CCCCC3)cc2)cc1` showed an ED50 in assay [1] of 6.4 mg/kg. The Kb at Histamine H3 receptor [2] is 288 nM; on Histamine H1 receptor, 3470 nM; on Histamine H2 receptor, 3980 nM. For the same compound, affinity at Histamine H3 receptor [3] was put at a Ki of 129 nM.

With `Brc1ccc(OCc2ccc(CN3CCCCC3)cc2)cc1`, the ED50 in assay [1] is above 10 mg/kg. This compound also displayed a Ki at Histamine H3 receptor [3] of 114 nM.

`CCCOc1ccc(OCc2ccc(CN3CCCCC3)cc2)cc1` came in with an ED50 in assay [1] of 10 mg/kg. Moreover, the Ki at Histamine H3 receptor [3] was determined as 88 nM.

The compound `CC(C)c1ccc(OCc2ccc(CN3CCCCC3)cc2)cc1` returned an ED50 in assay [1] of 3 mg/kg. Besides, the inhibition constant (Ki) on Histamine H3 receptor [3] worked out at 253 nM.

With `FC(F)(F)c1ccc(OCc2ccc(CN3CCCCC3)cc2)cc1`, the ED50 in assay [1] was above 10 mg/kg. This compound came in with a Ki on Histamine H3 receptor [3] of 125 nM.

As for `O=C(c1ccc(OCc2ccc(CN3CCCCC3)cc2)cc1)C1CC1`, the ED50 in assay [1] came out at 5.9 mg/kg. Besides, the inhibitory constant (Ki) at Histamine H3 receptor [3] was 66 nM.

As to `CC(=O)c1ccc(OCc2ccc(CN3CCCCC3)cc2)cc1`, the ED50 in assay [1] is 3.9 mg/kg. For the same compound, the values for the Kb on Histamine H3 receptor [2], on Histamine H1 receptor and on Histamine H2 receptor were 61.7 nM, 4570 nM and 10200 nM, respectively. The IC50 in assay [5] worked out at 10400 nM. The Ki on Histamine H3 receptor [3] was determined as 84 nM.

For the compound `CC(=O)c1ccc(OCCCc2c[nH]cn2)cc1`, the ED50 in assay [1] came out at 0.24 mg/kg. In addition, the Ki on Histamine H3 receptor [3] amounted to 87 nM.

On to `CC(=O)c1ccc(OCc2ccc(CN3CCCC3)cc2)cc1`, for which the 50% effect level in assay [1] (ED50) was put at a dose of 1.9 mg/kg. In addition, the Kb on Histamine H3 receptor [2] was 18.2 nM; at Histamine H1 receptor, 9330 nM; at Histamine H2 receptor, 7760 nM. This compound returned a Ki on Histamine H3 receptor [3] of 26 nM.

With `Clc1ccc(OCc2ccc(CN3CCCCC3)cc2)cc1`, in assay [1], the ED50 is above 10 mg/kg. The same compound showed a Ki at Histamine H3 receptor [3] of 124 nM.

In turn, `c1cc(CN2CCCCC2)ccc1COc1ccc2c(c1)CCC2` displayed a median effective dose (ED50) in assay [1] of 1.9 mg/kg. Also, the affinity on Histamine H3 receptor [3] corresponds to a Ki of 87 nM.

Compound `CCN(CC)Cc1ccc(COc2ccc(C(C)=O)cc2)cc1` registered an ED50 in assay [1] of 3.4 mg/kg. Affinity at Histamine H3 receptor [3] was put at a Ki of 91 nM.

Regarding `c1ccc(CCc2ccc(OCc3ccc(CN4CCCCC4)cc3)cc2)cc1`, the ED50 in assay [1] worked out at 30 mg/kg. In addition, the Ki at Histamine H3 receptor [3] came out at 890 nM.

In assay [1], `Cc1cccc(OCc2ccc(CN3CCCCC3)cc2)c1` gave an ED50 of 20 mg/kg. This compound showed a Ki at Histamine H3 receptor [3] of 334 nM.

In assay [1], `Cc1cc(OCc2ccc(CN3CCCCC3)cc2)ccc1Cl` gave an ED50 above 10 mg/kg. Also, the Ki on Histamine H3 receptor [3] is 42 nM.

Consider `Ic1ccc(OCc2ccc(CN3CCCCC3)cc2)cc1`, for which the ED50 in assay [1] was above 10 mg/kg. For the same compound, on Histamine H3 receptor [3], the Ki stood at 107 nM.

Take `Fc1ccc(OCc2ccc(CN3CCCCC3)cc2)cc1`: the ED50 in assay [1] was determined as 15 mg/kg. The affinity on Histamine H3 receptor [3] corresponds to a Ki of 123 nM.

In assay [1], `Fc1cc(OCc2ccc(CN3CCCCC3)cc2)ccc1Cl` displayed an ED50 above 10 mg/kg. The compound further came in with a Ki at Histamine H3 receptor [3] of 95 nM.

`Cc1ccc(OCc2ccc(CN3CCCCC3)cc2)cc1`: the ED50 in assay [1] came out at 1.8 mg/kg.

In the case of `c1ccc(NCc2ccc(OCc3ccc(CN4CCCCC4)cc3)cc2)cc1`, the ED50 in assay [1] was 10 mg/kg. For the same compound, the Ki at Histamine H3 receptor [3] was found to be 90 nM.

In assay [1], `c1cc(CN2CCCCC2)ccc1COc1ccc(CN2CCCCC2)cc1` returned an ED50 of 9.6 mg/kg. The Kb at Histamine H3 receptor [2] is 38 nM. On Histamine H3 receptor [3], the inhibition constant Ki is 2.8 nM.

In turn, `c1ccc(OCc2ccc(CN3CCCCC3)cc2)cc1` showed an ED50 in assay [1] of 30 mg/kg. The Ki on Histamine H3 receptor [3] was 227 nM.

Regarding `c1ccc(COc2ccc(OCc3ccc(CN4CCCCC4)cc3)cc2)cc1`, the 50% effective dose (ED50) in assay [1] is above 30 mg/kg. The compound further had a Ki on Histamine H3 receptor [3] of 550 nM.

Consider `Cc1ccc(OCc2ccc(CN3CCCCC3)cc2)cc1C`, for which the 50% effective dose (ED50) in assay [1] is 4.8 mg/kg. This compound also displayed a Ki on Histamine H3 receptor [3] of 149 nM.

On to `c1cc(CN2CCCCC2)ccc1COc1ccc2c(c1)CCCC2`, for which the ED50 in assay [1] amounted to 3.5 mg/kg. Affinity on Histamine H3 receptor [3] was put at a Ki of 92 nM.

Consider `COc1ccc(OCc2ccc(CN3CCCCC3)cc2)cc1`, for which the 50% effect level in assay [1] (ED50) was put at a dose of 20 mg/kg. For the same compound, the Ki on Histamine H3 receptor [3] worked out at 119 nM.
